What was measured:
[1] = Chemical stability of the compound in phosphate buffer at pH 7.4 assessed as half life at 100 uM after 30 mins by RP-HPLC analysis; format: physicochemical
How it was run: (§1)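 10 mM methanol stock diluted into 50 mM phosphate buffer pH 7.4 prewarmed to 37 °C, final 100 µM; maintained at 37.0 ± 0.5 °C, sampled every 30 min by RP-HPLC (C8, methanol/water 0.1% TFA) for parent loss and oxime formation; first-order kinetics for t1/2; triplicate.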

[2] = Dissociation constant, pKa of the compound by potentiometric titration; format: physicochemical
How it was run: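 Potentiometric titration under N2 at 25.0 ± 0.1 °C; about 1 mM compound in at least five water–methanol mixtures (24-58 wt% MeOH), ionic strength 0.15 M KCl, acidified to pH 1.8 with 0.5 N HCl, titrated with 0.5 N KOH to pH 10.5; aqueous pKa by Yasuda-Shedlovsky extrapolation to zero cosolvent.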

[3] = molecular target: Dihydroorotate dehydrogenase (quinone), mitochondrial (Rattus norvegicus, UniProt Q63707); assay: Inhibition of DHODH in Wistar rat liver homogenates by DCIP reduction assay; format: tissue-based
Chain of Dihydroorotate dehydrogenase (quinone), mitochondrial (Q63707 whole entry): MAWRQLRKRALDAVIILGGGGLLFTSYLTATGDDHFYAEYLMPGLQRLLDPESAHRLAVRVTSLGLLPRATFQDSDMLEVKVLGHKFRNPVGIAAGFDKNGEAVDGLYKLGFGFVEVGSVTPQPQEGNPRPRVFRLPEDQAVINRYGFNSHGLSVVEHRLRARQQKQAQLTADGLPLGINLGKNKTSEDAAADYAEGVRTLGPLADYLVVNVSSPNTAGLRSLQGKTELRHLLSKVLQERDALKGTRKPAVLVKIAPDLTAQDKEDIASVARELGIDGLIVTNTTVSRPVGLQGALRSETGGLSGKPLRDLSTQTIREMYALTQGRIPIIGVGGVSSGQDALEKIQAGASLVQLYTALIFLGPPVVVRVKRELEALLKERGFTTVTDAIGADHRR

[4] = Chemical stability of the compound in acidic medium at pH 1 after 6 hrs by RP-HPLC analysis; format: physicochemical; details: buffer, pH 1, 6 h
How it was run: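 Compound added from 10 mM methanol stock into 0.1 M HCl (pH 1) at 37 °C, final 100 µM; held at 37.0 ± 0.5 °C and analysed by RP-HPLC every 30 min for unchanged compound and oxime product; triplicate incubations; C8 column, methanol/water with 0.1% TFA.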

[5] = Chemical stability of the compound in basic medium assessed as half life at pH 10 after 6 hrs by RP-HPLC analysis; format: physicochemical
How it was run: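 Run in 0.1 M phosphate buffer, pH 10, at 37.0 ± 0.5 °C, compound 100 µM final (from 10 mM methanol stock); RP-HPLC every 30 min quantifying parent and oxime; ring opening treated as first-order for half-life; triplicate incubations.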

[6] = Chemical stability of the compound in phosphate buffer at pH 7.4 assessed as unchanged compound level at 100 uM after 24 hrs by RP-HPLC analysis; format: physicochemical; details: read-out: Stability; how it was run: as §1

Row | Structure (SMILES) | half-life at 100 µM [1] [min] | pKa [2] | also measured
1 | O=C(Nc1ccc(-c2ccccc2)cc1)c1cnon1 | 76.9 |  | 
2 | Cc1ccc(NC(=O)/C(C#N)=N/O)cc1 |  | 5.07 | 
3 | O=C(Nc1ccccc1F)c1cnon1 | 102 |  | 
4 | N#C/C(=N\O)C(=O)Nc1ccc(-c2ccccc2)cc1 |  | 5.03 | 
5 | N#CC(C(=O)Nc1ccc(-c2ccccc2)cc1)=[N+]([O-])[O-] |  |  | IC50 [3]: 26 µM
6 | O=C(Nc1ccccc1)c1cnon1 | 123 |  | 
7 | N#C/C(=N\O)C(=O)Nc1cc(F)cc(F)c1 |  | 4.81 | 
8 | N#C/C(=N\O)C(=O)Nc1cc(C(F)(F)F)cc(C(F)(F)F)c1 |  | 4.73 | 
9 | COc1ccc(NC(=O)c2cnon2)cc1 | 106 |  | 
10 | COc1ccc(NC(=O)/C(C#N)=N/O)cc1 |  | 5.08 | 
11 | N#CC(C(=O)Nc1ccc([N+](=O)[O-])cc1)=[N+]([O-])[O-] |  |  | IC50 [3]: 74 µM
12 | O=C(Nc1cccc(F)c1)c1cnon1 | 108 |  | 
13 | N#C/C(=N\O)C(=O)Nc1cccc(C(F)(F)F)c1 |  | 4.88 | 
14 | Cc1ccc(NC(=O)c2cnon2)cc1 | 113 |  | 
15 | N#CC(C(=O)Nc1ccc(C(F)(F)F)cc1)=[N+]([O-])[O-] |  |  | IC50 [3]: 17 µM
16 | N#C/C(=N\O)C(=O)Nc1ccc([N+](=O)[O-])cc1 |  | 4.61 | 
17 | N#C/C(=N\O)C(=O)Nc1ccccc1F |  | 4.87 | 
18 | N#C/C(=N\O)C(=O)Nc1cccc(F)c1 |  | 4.92 | 
19 | N#C/C(=N\O)C(=O)Nc1ccccc1 |  | 5.12 | 

The next lines start with results.

Row | half-life at 100 µM [1] [min] | pKa [2] | Structure (SMILES) | also measured
20 | 90.9 |  | O=C(Nc1cc(C(F)(F)F)cc(C(F)(F)F)c1)c1cnon1 | 
21 | 88.7 |  | O=C(Nc1ccc(F)cc1)c1cnon1 | 
22 |  | 4.87 | N#C/C(=N\O)C(=O)Nc1ccc(C(F)(F)F)cc1 | IC50 [3]: 60 µM
23 | 69 |  | O=C(Nc1ccc([N+](=O)[O-])cc1)c1cnon1 | 
24 | 101 |  | O=C(Nc1cccc(C(F)(F)F)c1)c1cnon1 | 
25 | 82.5 |  | O=C(Nc1ccc(C(F)(F)F)cc1)c1cnon1 | Stability [4]: Stable; half-life [5]: < 1 min
26 |  | 5.01 | N#C/C(=N\O)C(=O)Nc1ccc(F)cc1 | 
27 | > 1440 |  | Cc1oncc1C(=O)Nc1ccc(C(F)(F)F)cc1 [LEFLUNOMIDE] | IC50 [3]: 1.6 µM; Stability [4]: Stable; remaining at 24 h, 100 µM [6]: 80%; half-life [5]: 70 min
28 | 92 |  | O=C(Nc1cc(F)cc(F)c1)c1cnon1 | 
